Assay outcomes (PubChem BioAssay)
ATG4B inhibitor = blocks human ATG4B protease cleavage of LC3 substrate; inhibition, % at 8.33 µM; ATG4B cleavage of LC3-PLA2, NBD-HPC fluorescence, 1 h; actives 0.51% (n = 340,000); Q9Y4P1; in the data active = inhibition above about 40%
T cell modulator = T cell immune modulators affecting CD8 T cell-vesicle binding | 2C CD8+ T cell-vesicle binding, flow cytometry; stronger effect = lower value | response (vesicle binding), % at 7 µM | actives 0.068% (n = 330,000) | AID 2052;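 active = response, share of CD8 T cells binding vesicles, and their 90th percentile fluorescence all below set limits, cut at about 80% in these data, passing the limit was not always enough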;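 note: values below 100% mean blocked vesicle binding to the CD8+ T cells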
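Also added: QL9-peptide-loaded Drosophila micro-vesicles bearing Ld, ICAM-1 and B7-1; Test system: purified 2C TCR transgenic mouse naive CD8+ T cells; Measured by: cytometric PE anti-B7-1 and Alexa647 anti-CD8 signals after 1% paraformaldehyde fixation; Timing: binding step 1.5 h, 37 °C, antibody labelling 20 min, ice.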
PfGluPho inh = PfG6PD (Plasmodium falciparum) enzyme inhibition; actives 0.78% (n = 350,000); PfGluPho enzyme, NADPH resazurin-diaphorase fluorescence; inhibition, % at 20 µM; AID 504690;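 active = inhibition reaching at least a set limit at 20 µM in the primary screen, cut at about 59% in these data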;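 note: 0% = DMSO wells with substrate and 100% = DMSO wells lacking glucose-6-phosphate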
PKA-R2B activ = activators of human PKA-R2B complex | PKA-R2B holoenzyme dissociation, Cy5-IP20 fluorescence polarization; R2B truncated from residue 108, S112A mutant; 0% DMSO only, 100% 113 µM cGMP | activation, % at 11.4 µM | actives 0.079% (n = 340,000);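 active = activation above a cutoff set at the mean over all compounds plus 3 SD, cut at about 18% in these data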;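 note: higher means more holoenzyme dissociation and a rise in polarization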
Target sequence (P31323 whole entry, looked up, other chains not shown, the tested form may be a part): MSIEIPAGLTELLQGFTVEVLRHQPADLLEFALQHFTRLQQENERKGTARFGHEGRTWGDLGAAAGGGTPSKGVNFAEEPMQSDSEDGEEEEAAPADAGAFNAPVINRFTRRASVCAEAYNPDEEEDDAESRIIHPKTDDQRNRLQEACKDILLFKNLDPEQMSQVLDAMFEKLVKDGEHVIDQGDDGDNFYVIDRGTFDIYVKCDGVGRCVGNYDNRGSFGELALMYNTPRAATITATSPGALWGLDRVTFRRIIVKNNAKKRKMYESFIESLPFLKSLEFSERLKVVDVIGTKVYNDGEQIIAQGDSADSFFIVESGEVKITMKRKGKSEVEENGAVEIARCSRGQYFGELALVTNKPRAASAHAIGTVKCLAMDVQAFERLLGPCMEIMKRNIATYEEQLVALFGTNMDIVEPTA
PKA-R1A act = activates the PKA-R1A holoenzyme complex. AID 504707. P00514+P68181. actives 0.083% (n = 340,000). PKA-R1A dissociation, Cy5-IP20 fluorescence polarization; scaled: DMSO 0%, 113 µM cGMP 100%. activation, % at 11.4 µM;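 active = percent activation above the mean of all tested compounds plus 3 SD, cut at about 19% in these data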;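 note: higher means more PKAc released from R1A so a rise in polarization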
HKDC1 inhibitor = HKDC1 (human) hexokinase inhibition; Q2TB90; recombinant HKDC1, G6PDH/diaphorase resazurin coupled fluorescence; inhibition, % at 20 µM; actives 0.16% (n = 340,000); AID 493160;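 active = inhibition above about 35% when tested at 20 µM, limit read from the data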;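 note: plate controls were DMSO wells with enzyme for no effect and DMSO wells lacking enzyme for full effect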
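test system = in-house recombinant HK5 (HKDC1) enzyme | amount = HKDC1 at 5 µg/mL | control set = DMSO-enzyme wells negative, buffer-substituted wells positive | compound = one dose of 20 µM, 1% DMSO | schedule = reaction time 90 min, room temperature, protected from light | technique = resorufin fluorescence at 613 nm | reagent = glucose with 1 mM ATP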
PfG6PD confirm = confirmation of Plasmodium falciparum G6PD inhibitors; shares compounds with PfGluPho inh; recombinant PfGluPho, NADPH-diaphorase-resazurin fluorescence; inhibition, % at 20 µM; actives 34% (n = 2,400); AID 504753;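 active = inhibition of at least 50% at 20 µM in any single replicate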;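 note: 0% = DMSO with substrate and 100% = DMSO lacking glucose-6-phosphate substrate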
Diaphorase 10uM = counter-screen for P. falciparum G6PD inhibitors: diaphorase inhibitors, oxidizers | diaphorase-coupled resazurin reduction, fluorescence, NADPH 10 uM | shares compounds with PfGluPho inh | actives 39% (n = 820) | inhibition, % at 20 µM;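 active = average inhibition reaching 50% or more with the compound at 20 µM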;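 note: resorufin red fluorescence formed as diaphorase reduces resazurin using NADPH; 0% = DMSO with enzyme and 100% = DMSO without enzyme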
Diaphorase 30uM = counter-screen for P. falciparum G6PD inhibitors: diaphorase inhibitors, oxidizers; shares compounds with PfGluPho inh; Diaphorase/resazurin coupled assay, resorufin fluorescence, 30 uM NADPH; inhibition, % at 20 µM; actives 29% (n = 820);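 active = inhibition averaging 50% or more, tested at 20 µM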;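 note: 0% = DMSO with enzyme and 100% = DMSO wells lacking diaphorase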
* = called active by the depositor; x = no result shown. Shown are actives, neighbours in structure and some others; about 1.6% of the full set was active somewhere.

SMILES	ATG4B inhibitor	T cell modulator	PfGluPho inh	PKA-R2B activ	PKA-R1A act	HKDC1 inhibitor	PfG6PD confirm	others
COc1ccccc1N/N=C/c1c(CO)cnc(C)c1O	-10	134	10	-1	13	-5	x
CCN1/C(=C/C(=O)c2ccco2)Sc2ccccc21	0	301	77*	2	-4	3	34
O=C(NC(=S)NNC(=O)c1cc2ccccc2cc1O)c1ccco1	-6	334	-26	-2	-15	-33	x
NC(=O)C1CCN(CC(=O)Nc2ccccc2Sc2ccc(Cl)cc2)CC1	4	237	65*	-6	4	-8	40
COc1ccc(N=Cc2[nH]c3ccccc3c2O)cc1	-5	114	59*	11	0	-1	15
O=C(O)c1ccc(-n2cc(-c3cc4ccccc4oc3=O)[nH]c2=S)cc1	-5	x	61*	0	-3	-7	25
O=[N+]([O-])c1cnc(Sc2ccncn2)c([N+](=O)[O-])c1	x	x	80*	-8	-9	x	59*	Diaphorase 10uM=9;Diaphorase 30uM=13
O=C(Nc1cccc(F)c1)c1ccc(-c2ccccc2Cl)o1	4	205	79*	-2	2	2	-7
CC(C)C(=O)Nc1cc(S(=O)(=O)N2CCOCC2)ccc1N1CCCCC1	-8	324	61*	0	10	-10	-14
CCN(CC)c1ccc2c(O)cc(=O)oc2c1	1	199	4	-6	-9	5	x
Cn1c(=O)[nH]c(=O)c2c1[nH]c(=S)n2CCCc1ccccc1	3	x	75*	6	-1	-4	49*	Diaphorase 10uM=-34;Diaphorase 30uM=-6
Cc1ccc(NC(=O)c2ccc(Cl)c(N3C(=O)C=CC3=O)c2)cc1	-4	243	100*	-11	-11	2	100*	Diaphorase 10uM=-22;Diaphorase 30uM=-7
CSc1ncccc1C(=O)OCC(=O)N(C)Cc1ccc(C)cc1	x	x	13	-2	4	x	x
CN1C(=O)C(N=Nc2ccc([N+](=O)[O-])cc2)SC1=S (stereo not drawn)	-1	x	106*	2	-5	5	52*	Diaphorase 10uM=54*;Diaphorase 30uM=34
COc1ccc(Cn2c(O)c(C=Nc3ccccc3C(=O)O)c3ccccc3c2=O)cc1	17	282	6	2	-4	26	x
CCNC(=O)CSc1nnc(-c2cccc(S(=O)(=O)N3CCOCC3)c2)o1	3	x	-2	4	1	-2	x
OCCN1CCN(c2ncnc3sc4c(c23)CCCC4)CC1	-5	278	10	2	-10	4	x
Cc1ccc(C(=O)Nc2ncc(C)s2)o1	-4	734	-5	-9	-3	-3	x
CC1CCN(C(=O)CSc2nc(C(C)C)nc3c2c(=O)n(C)c(=O)n3C)CC1	2	227	-11	0	-4	3	x
COc1cccc(NC(=O)CN(C)C(=O)c2ccc3c(c2)C(=O)N(CCC(C)C)C3=O)c1	-11	196	-7	2	-5	0	x
Cc1cc(S(=O)(=O)ON2C(=O)c3ccccc3C2=O)ccc1F	-1	507	65*	-10	-3	4	6
COc1cc(SC)ccc1C(=O)Nc1ccccn1	3	273	33	-2	5	-1	x
Nc1cc2nc[nH]c2cc1N	6	x	60*	-18	-9	7	-10
Cc1ccc(C(C)NC(=S)NCc2ccc(F)cc2)cc1C (stereo not drawn)	38	0	25	4	-3	-4	x
CCOC(=O)C1=C(C)N(C)C(=O)NC1c1cc2c(cc1[N+](=O)[O-])OCO2 (stereo not drawn)	-5	198	71*	-3	-10	4	-20
SMILES	ATG4B inhibitor	T cell modulator	PfGluPho inh	PKA-R2B activ	PKA-R1A act	HKDC1 inhibitor	PfG6PD confirm	others
CC(C)c1cc2c(c(O)c1O)[C@@]13CCCC(C)(C)C1CC2OC3=O (stereo partly drawn)	-3	411	67*	3	-4	9	51*	Diaphorase 10uM=-16;Diaphorase 30uM=-24
Oc1ccc(N2CCN(Cc3cc4c(cc3Br)OCCO4)CC2)cc1	-19	272	74*	-7	0	5	6
COC1=C(Br)C(=O)c2nc(C)ccc2C1=O	x	x	101*	6	-4	x	74*	Diaphorase 10uM=46;Diaphorase 30uM=37
CCOc1ccccc1C(=O)Nc1cc2c(cc1N1CCCC1)n(CC)c(=O)n2CC	-10	190	14	0	2	-36	x
CC(=O)Nc1nc2nc(-c3ccccc3)cc(-c3ccccc3)n2n1	-7	502	2	0	0	1	x
Cc1ccc2nc(C)cc(SCC(=O)N/N=C/c3ccco3)c2c1	-3	304	7	-7	-19	2	x
CCOc1ccc(Cl)cc1/C=N/NC(N)=O	-6	370	79*	1	-1	4	53*	Diaphorase 10uM=47;Diaphorase 30uM=38
O=c1ccn(-c2cccc(C(F)(F)F)c2)nc1-c1ccn(-c2ccccc2)n1	-1	234	91*	0	-6	1	73*	Diaphorase 10uM=66*;Diaphorase 30uM=55*
O=C(COc1cccc(F)c1)Nc1nc(-c2ccncc2)cs1	1	260	17	-3	-4	-5	x
Cc1ccccc1Oc1nc2ccccn2c(=O)c1/C=C(\C#N)C(=O)Nc1c(C)n(C)n(-c2ccccc2)c1=O	5	311	3	-10	9	-9	x
CC1=CC(C)(C)Nc2ccc(OC(=O)C(Cc3ccccc3)N3C(=O)c4ccccc4C3=O)cc21 (stereo not drawn)	-3	270	31	2	0	1	x
Nc1nonc1-n1nnc(C(=O)N/N=C/c2cccc(F)c2)c1-c1ccccc1	-11	376	85*	-2	8	3	44
COc1cccc(NC(=O)c2ccc(-c3ccc([N+](=O)[O-])cc3)o2)c1	-5	268	64*	-4	0	4	6
NCCCC[C@@H](C(=O)N1CCNCC1)n1cc([C@@H](N)CC(N)=O)nn1	-4	746	-3	3	1	-4	x
COC(=O)c1nccnc1N	-1	x	2	-1	7	-5	x
CCOC(=O)c1ccc(-n2c(N)c(C(=O)NCC3CCCO3)sc2=S)cc1 (stereo not drawn)	-9	373	74*	-13	-2	-2	53*	Diaphorase 10uM=11;Diaphorase 30uM=12
CCOC(=O)c1c(NC(=O)C2CCCO2)sc(C)c1C (stereo not drawn)	5	280	7	-1	-9	1	x
